Consider six compounds from ChEMBL document CHEMBL3526099, “Metabolism of triethylenetetramine and 1,12-diamino-3,6,9-triazadodecane by the spermidine/spermine-N(1)-acetyltransferase and thialysine acetyltransferase” (Drug Metab Dispos, 2013).

Each structure is given as a SMILES string.

In series [1] the target is T1, Thialysine N-epsilon-acetyltransferase (Homo sapiens, UniProt Q96F10). Briefly: Drug level in human HepG2 cells assessed as SSAT2-mediated compound formation treated with TETA at 1 mM for 24 hrs. The following applies: hepg2, 24 h, 1000 µM. It is filed as ADME, cell-based.
T1 sequence (Q96F10 whole entry): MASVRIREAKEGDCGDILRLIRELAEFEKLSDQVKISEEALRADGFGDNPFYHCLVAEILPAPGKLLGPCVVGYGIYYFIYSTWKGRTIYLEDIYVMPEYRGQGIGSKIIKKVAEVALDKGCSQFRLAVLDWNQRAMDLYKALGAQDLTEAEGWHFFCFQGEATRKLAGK
Series [2] concerns the target T2, Diamine acetyltransferase 1 (Homo sapiens, UniProt P21673). Briefly: Drug level in human HepG2 cells assessed as SSAT1-mediated compound formation treated with SpmTrien at 100 uM for 24 hrs. It is filed as ADME, cell-based. The following applies: hepg2, 24 h.
Target sequence in this assay (P21673 whole entry): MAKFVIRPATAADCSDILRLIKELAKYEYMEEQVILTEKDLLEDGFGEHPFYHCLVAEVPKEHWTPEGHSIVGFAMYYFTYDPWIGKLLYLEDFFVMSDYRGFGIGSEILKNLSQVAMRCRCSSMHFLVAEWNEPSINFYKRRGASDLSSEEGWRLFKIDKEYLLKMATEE
A further series concerns HepG2. Put plainly: Drug metabolism in human HepG2 cells at 100 uM for 24 hrs in presence of SSAT1 shRNA. It is filed as ADME, cell-based. The following applies: hepg2, 24 h. Put shortly: (§1)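 HepG2 cells were transduced with control, SSAT1 or SSAT2 shRNA lentiviral particles and stable clones selected with puromycin (5 µg/ml) for one week. Cells were plated overnight, then incubated 24 h with 1 mM TETA or 100 µM SpmTrien. Intracellular metabolites were measured. Means ± SD, n=3.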

Series [3] deals with T3, Diamine acetyltransferase 1 (Mus musculus, UniProt P48026). Put plainly: Drug metabolism in mouse primary hepatocytes assessed as SSAT1-mediated (N1-acetyl)-1,12-diamino-3,6,9-triazadodecane formation at 100 uM for 4 hrs in presence of SSAT2 siRNA. It is filed as ADME, cell-based, Hepatocyte. Put shortly: (§2)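 Hepatocytes from SSAT1-KO or wild-type mouse liver were isolated by collagenase perfusion and plated on collagen I in William's E with dexamethasone, FBS and insulin. They were reverse-transfected with control or SSAT2 siRNA (100 nM) for 2 d, then exposed to 1 mM TETA or 100 µM SpmTrien for 4 h. Intracellular metabolites were measured. Means ± SD, n=3.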
T3 sequence (P48026 whole entry, the tested form may be a part): as the sequence (P21673 whole entry) above, with V5K, A12S, E32D, L42Q, R119K, T169A counted along it

Series [4] deals with T2, Diamine acetyltransferase 1. Briefly: Drug metabolism in human HepG2 cells assessed as SSAT1-mediated (N1-acetyl)-1,12-diamino-3,6,9-triazadodecane formation at 100 uM for 24 hrs. It is filed as ADME, cell-based. The following applies: hepg2, 24 h.
Target sequence in this assay (P21673 whole entry): as the sequence (P21673 whole entry) above
Series [5] shares this target. Briefly: Drug metabolism in human HepG2 cells assessed as SSAT1-mediated (N1-acetyl)-spermine formation at 100 uM for 24 hrs. It is filed as ADME, cell-based. The following applies: hepg2, 24 h.
Target sequence in this assay (P21673 whole entry): as above
Series [6] has the same target. Briefly: Drug metabolism in human HepG2 cells assessed as SSAT1-mediated (N1-acetyl)-1,12-diamino-3,6,9-triazadodecane formation at 100 uM for 24 hrs in presence of SSAT2 shRNA. It is filed as ADME, cell-based. The following applies: hepg2, 24 h. Put shortly: as §1
Target sequence in this assay (P21673 whole entry): as above
The target is the same in series [7]. Briefly: Drug metabolism in human HepG2 cells assessed as SSAT1-mediated (N1-acetyl)-spermidine formation at 100 uM for 24 hrs. It is filed as ADME, cell-based. The following applies: hepg2, 24 h.
Target sequence in this assay (P21673 whole entry): as above
The nature of series [8]: Drug metabolism in SSAT1-knockout mouse primary hepatocytes at 100 uM for 4 hrs. It is filed as ADME, cell-based, Hepatocyte. Put shortly: as §2
Series [9] has as its target T2, Diamine acetyltransferase 1. Briefly: Drug level in human HepG2 cells assessed as SSAT1-mediated compound formation per ug DNA treated with Spm Trien at 100 uM for 24 hrs. It is filed as ADME, cell-based. The following applies: hepg2, 24 h.
Target sequence in this assay (P21673 whole entry): as above
Series [10] addresses T3, Diamine acetyltransferase 1. Put plainly: Drug level in mouse primary hepatocytes assessed as SSAT1-mediated compound formation treated with 100 uM SpmTrien for 4 hrs in presence of SSAT2 siRNA. It is filed as ADME, cell-based, Hepatocyte. The procedure, abridged: as §2
For series [11], the target named is T2, Diamine acetyltransferase 1. Briefly: Drug level in human HepG2 cells assessed as SSAT1-mediated compound formation treated with SpmTrien at 100 uM for 24 hrs in presence of SSAT2 shRNA. The following applies: hepg2, 24 h. It is filed as ADME, cell-based. The procedure, abridged:
as §1

For series [12] the target is unchanged. Put plainly: Drug level in human HepG2 cells assessed as SSAT1-mediated compound formation treated with SpmTrien at 100 uM for 24 hrs pretreated with 50 uM DENSpm for 24 hrs. It is filed as ADME, cell-based. The following applies: hepg2, 24 h. Put shortly:
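HepG2 cells were pretreated for 24 h with 50 µM DENSpm or medium alone, washed, then incubated for 24 h with 1 mM TETA or 100 µM SpmTrien. Intracellular metabolites were measured from cell lysates. Means ± SD, n=3.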

The target of series [13] is T1, Thialysine N-epsilon-acetyltransferase. Briefly: Activity of human recombinant SSAT2 assessed as compound formation treated with 1 mM SpmTrien for 50 mins by HPLC analysis. It is filed as ADME. Put shortly: (§3)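 SpmTrien (1 mM) incubated with 50-100 ng human recombinant enzyme for 10-50 min at 37 °C in 100 mM Tris-HCl pH 7.8 containing 1 mM acetyl-CoA and 1 mM DTT. The reaction was stopped with sulphosalicylic acid containing diaminoheptane as internal standard, and acetylated products were quantified by HPLC.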

Series [14] deals with T3, Diamine acetyltransferase 1. Put plainly: Drug level in mouse primary hepatocytes assessed as SSAT1-mediated compound formation per ug DNA treated with SpmTrien at 100 uM for 4 hrs.
The target in series [15] is T2, Diamine acetyltransferase 1. Put plainly: Activity of human recombinant SSAT1 assessed as compound formation treated with 1 mM SpmTrien for 50 mins by HPLC analysis. It is filed as ADME. Put shortly:
as §3

Series [16] has the same target. Put plainly: Drug level in human HepG2 cells assessed as SSAT1-mediated compound formation treated with TETA at 1 mM for 24 hrs pretreated with 50 uM DENSpm for 24 hrs. The following applies: hepg2, 24 h, 1000 µM.
Target sequence in this assay (P21673 whole entry, looked up): as the sequence (P21673 whole entry) above
Series [17] deals with T1, Thialysine N-epsilon-acetyltransferase. Briefly: Drug level in human HepG2 cells assessed as SSAT2-mediated compound formation treated with TETA at 1 mM for 24 hrs in presence of SSAT1 shRNA. It is filed as ADME, cell-based. The following applies: hepg2, 24 h, 1000 µM. The procedure, abridged: as §1
The target is the same in series [18]. Briefly: Drug level in human HepG2 cells assessed as SSAT2-mediated compound formation per ug DNA treated with TETA at 1 mM for 24 hrs. The following applies: hepg2, 24 h, 1000 µM. It is filed as ADME, cell-based.
The target of series [19] is Thialysine N-epsilon-acetyltransferase (Mus musculus, UniProt Q6P8J2). Briefly: Drug level in mouse primary hepatocytes assessed as SSAT2-mediated compound formation per ug DNA treated with TETA at 1 mM for 4 hrs. The following applies: 1000 µM.
Sequence of Thialysine N-epsilon-acetyltransferase (Mus musculus, UniProt Q6P8J2) (Q6P8J2 whole entry): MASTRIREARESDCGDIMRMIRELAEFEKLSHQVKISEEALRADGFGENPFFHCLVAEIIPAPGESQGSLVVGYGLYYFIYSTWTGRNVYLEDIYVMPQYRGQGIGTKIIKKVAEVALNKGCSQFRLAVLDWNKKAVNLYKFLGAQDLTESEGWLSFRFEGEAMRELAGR

As to `CC(=O)NCCCNCCCCNCCCN`, the Drug metabolism entry in series [1] and in [2] was “metabolite_detected” each time.

For `CC(=O)NCCCNCCCCN`, the Drug metabolism entry in series [1] and in [2] was “metabolite_detected” each time.

In the case of `NCCCNCCNCCNCCN`, the Drug metabolism result in the series with HepG2 was “metabolite_not_detected”; in series [3], “metabolite_detected”; in series [4], “metabolite_detected”; in [5], “metabolite_detected”; in series [6], “metabolite_detected”; in [7], “metabolite_detected”. For the same compound, the Drug metabolism result in series [8] is listed as “metabolite_not_detected”.

On to `CC(=O)NCCNCCNCCNCCCN`, for which the Drug metabolism in series [9] was 0.8 pmol/h; in series [10] it was “metabolite_detected”; in series [11] it was “metabolite_detected”; in series [12], “metabolite_detected”; in [13], 0.65 nmol; in series [14], 3.4 pmol/h. Besides, the figures for the Drug metabolism result in [2] and in series [15] were “metabolite_detected” and 12.8 nmol, respectively.

Take `CC(=O)NCCCNCCNCCNCCN`: the Drug metabolism entry was “metabolite_detected” in series [12], 1.1 nmol in [13] and 4.2 nmol in series [15].

With `CC(=O)NCCNCCNCCN`, the Drug metabolism entry was “metabolite_detected” in series [16]; “metabolite_detected” in series [1]; “metabolite_detected” in series [17]; 10 pmol/h in [18]; 40 pmol/h in series [19].
